From ChEMBL document CHEMBL5058577, “EUbOPEN Chemogenomics Library 2 (Multiplex)” (2022)

System: Fibroblast
Test: Multiplex assay against human fibroblast
Assay type: toxicity, cell-based
Method in brief: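 Cells were classed with CellPathfinder machine-learning gating, first as Hoechst high-intensity objects or normal cells, then (normal cells) as healthy, pyknosed or fragmented nuclei, and finally (pyknosed cells) as mitotic or apoptotic. Staining of live cells at seeding used Hoechst33342, BioTracker Green Microtubule Cytoskeleton Dye, MitoTracker Red and Annexin V Alexa Fluor 680, with imaging on a CQ1 microscope at 37°C and 5% CO2 after compound addition. Tubulin, mitochondrial-mass and membrane-permeability phenotypes are per cents of healthy-nucleus cells.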

[1] = 12 h, 1 µM, compound concentration 1 uM, replicate 1
[2] = 12 h, 1 µM, compound concentration 1 uM, replicate 2
[3] = 12 h, 10 µM, compound concentration 10 uM, replicate 1
[4] = 12 h, 10 µM, compound concentration 10 uM, replicate 2
[5] = 24 h, 1 µM, compound concentration 1 uM, replicate 1
[6] = 24 h, 1 µM, compound concentration 1 uM, replicate 2
[7] = 24 h, 10 µM, compound concentration 10 uM, replicate 1
[8] = 24 h, 10 µM, compound concentration 10 uM, replicate 2
[9] = 48 h, 1 µM, compound concentration 1 uM, replicate 1
[10] = 48 h, 1 µM, compound concentration 1 uM, replicate 2
[11] = 48 h, 10 µM, compound concentration 10 uM, replicate 1
[12] = 48 h, 10 µM, compound concentration 10 uM, replicate 2

Cc1cc(NC(=O)NCCN2CCC(O)(Cc3ccccc3)CC2)c2ccccc2n1 [PALOSURAN]
Population Apoptotic (%) [1]: 37%
Population Fragmented Nuclei (%) [1]: 10%
Population Healthy Nuclei (%) [1]: 77%
Population Hoechst High Intensity Objects (%) [1]: 2%
Population Membrane Permeable-Phenotype (%) [1]: 3%
Population Mitochondria Different-Phenotype (%) [1]: 1%
Population Mitotic Cells (%) [1]: 62%
Population Normal (%) [1]: 97%
Population Pyknosed Nuclei (%) [1]: 12%
Population Tubulin-Different-Phenotype (%) [1]: 19%
Total Cell Count [1]: 133
Population Apoptotic (%) [2]: 40%
Population Fragmented Nuclei (%) [2]: 26%
Population Healthy Nuclei (%) [2]: 44%
Population Hoechst High Intensity Objects (%) [2]: 9%
Population Membrane Permeable-Phenotype (%) [2]: 1%
Population Mitochondria Different-Phenotype (%) [2]: 13%
Population Mitotic Cells (%) [2]: 59%
Population Normal (%) [2]: 90%
Population Pyknosed Nuclei (%) [2]: 28%
Population Tubulin-Different-Phenotype (%) [2]: 46%
Total Cell Count [2]: 143
Population Apoptotic (%) [3]: 40%
Population Fragmented Nuclei (%) [3]: 14%
Population Healthy Nuclei (%) [3]: 69%
Population Hoechst High Intensity Objects (%) [3]: 1%
Population Membrane Permeable-Phenotype (%) [3]: 0%
Population Mitochondria Different-Phenotype (%) [3]: 13%
Population Mitotic Cells (%) [3]: 59%
Population Normal (%) [3]: 98%
Population Pyknosed Nuclei (%) [3]: 15%
Population Tubulin-Different-Phenotype (%) [3]: 37%
Total Cell Count [3]: 178
Population Apoptotic (%) [4]: 41%
Population Fragmented Nuclei (%) [4]: 28%
Population Healthy Nuclei (%) [4]: 49%
Population Hoechst High Intensity Objects (%) [4]: 6%
Population Membrane Permeable-Phenotype (%) [4]: 3%
Population Mitochondria Different-Phenotype (%) [4]: 3%
Population Mitotic Cells (%) [4]: 58%
Population Normal (%) [4]: 93%
Population Pyknosed Nuclei (%) [4]: 22%
Population Tubulin-Different-Phenotype (%) [4]: 51%
Total Cell Count [4]: 113
Population Apoptotic (%) [5]: 53%
Population Fragmented Nuclei (%) [5]: 15%
Population Healthy Nuclei (%) [5]: 73%
Population Hoechst High Intensity Objects (%) [5]: 2%
Population Membrane Permeable-Phenotype (%) [5]: 1%
Population Mitochondria Different-Phenotype (%) [5]: 0%
Population Mitotic Cells (%) [5]: 46%
Population Normal (%) [5]: 97%
Population Pyknosed Nuclei (%) [5]: 10%
Population Tubulin-Different-Phenotype (%) [5]: 17%
Total Cell Count [5]: 129
Population Apoptotic (%) [6]: 40%
Population Fragmented Nuclei (%) [6]: 27%
Population Healthy Nuclei (%) [6]: 50%
Population Hoechst High Intensity Objects (%) [6]: 6%
Population Membrane Permeable-Phenotype (%) [6]: 14%
Population Mitochondria Different-Phenotype (%) [6]: 21%
Population Mitotic Cells (%) [6]: 60%
Population Normal (%) [6]: 93%
Population Pyknosed Nuclei (%) [6]: 22%
Population Tubulin-Different-Phenotype (%) [6]: 62%
Total Cell Count [6]: 119
Population Apoptotic (%) [7]: 42%
Population Fragmented Nuclei (%) [7]: 14%
Population Healthy Nuclei (%) [7]: 77%
Population Hoechst High Intensity Objects (%) [7]: 1%
Population Membrane Permeable-Phenotype (%) [7]: 0%
Population Mitochondria Different-Phenotype (%) [7]: 8%
Population Mitotic Cells (%) [7]: 57%
Population Normal (%) [7]: 98%
Population Pyknosed Nuclei (%) [7]: 8%
Population Tubulin-Different-Phenotype (%) [7]: 37%
Total Cell Count [7]: 178
Population Apoptotic (%) [8]: 60%
Population Fragmented Nuclei (%) [8]: 30%
Population Healthy Nuclei (%) [8]: 47%
Population Hoechst High Intensity Objects (%) [8]: 3%
Population Membrane Permeable-Phenotype (%) [8]: 3%
Population Mitochondria Different-Phenotype (%) [8]: 1%
Population Mitotic Cells (%) [8]: 40%
Population Normal (%) [8]: 96%
Population Pyknosed Nuclei (%) [8]: 22%
Population Tubulin-Different-Phenotype (%) [8]: 48%
Total Cell Count [8]: 117
Population Apoptotic (%) [9]: 50%
Population Fragmented Nuclei (%) [9]: 16%
Population Healthy Nuclei (%) [9]: 72%
Population Hoechst High Intensity Objects (%) [9]: 3%
Population Membrane Permeable-Phenotype (%) [9]: 0%
Population Mitochondria Different-Phenotype (%) [9]: 2%
Population Mitotic Cells (%) [9]: 50%
Population Normal (%) [9]: 96%
Population Pyknosed Nuclei (%) [9]: 11%
Population Tubulin-Different-Phenotype (%) [9]: 15%
Total Cell Count [9]: 126
Population Apoptotic (%) [10]: 61%
Population Fragmented Nuclei (%) [10]: 42%
Population Healthy Nuclei (%) [10]: 44%
Population Hoechst High Intensity Objects (%) [10]: 7%
Population Membrane Permeable-Phenotype (%) [10]: 14%
Population Mitochondria Different-Phenotype (%) [10]: 14%
Population Mitotic Cells (%) [10]: 38%
Population Normal (%) [10]: 92%
Population Pyknosed Nuclei (%) [10]: 13%
Population Tubulin-Different-Phenotype (%) [10]: 61%
Total Cell Count [10]: 149
Population Apoptotic (%) [11]: 55%
Population Fragmented Nuclei (%) [11]: 19%
Population Healthy Nuclei (%) [11]: 69%
Population Hoechst High Intensity Objects (%) [11]: 5%
Population Membrane Permeable-Phenotype (%) [11]: 0%
Population Mitochondria Different-Phenotype (%) [11]: 10%
Population Mitotic Cells (%) [11]: 44%
Population Normal (%) [11]: 94%
Population Pyknosed Nuclei (%) [11]: 10%
Population Tubulin-Different-Phenotype (%) [11]: 36%
Total Cell Count [11]: 186
Population Apoptotic (%) [12]: 61%
Population Fragmented Nuclei (%) [12]: 38%
Population Healthy Nuclei (%) [12]: 44%
Population Hoechst High Intensity Objects (%) [12]: 2%
Population Membrane Permeable-Phenotype (%) [12]: 2%
Population Mitochondria Different-Phenotype (%) [12]: 6%
Population Mitotic Cells (%) [12]: 38%
Population Normal (%) [12]: 97%
Population Pyknosed Nuclei (%) [12]: 16%
Population Tubulin-Different-Phenotype (%) [12]: 61%
Total Cell Count [12]: 112
